Experimental findings from ChEMBL document CHEMBL1150302, “Aminoacyl-tRNA synthetase inhibitors as potent and synergistic immunosuppressants” (J Med Chem, 2008) are described below.

Each structure is given as a SMILES string. The source made the active and inactive calls. The rule behind the calls is not given here.

The test system of experiment [1] is PBMC. As to the kind of experiment: Immunosuppressive activity against human PBMC assessed as inhibition of allogenic mixed lymphocyte reaction. The class given is functional, cell-based. The procedure, abridged:
(§1)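 Responder cells taken from the Ficoll-plasma interface, washed three times (0.12 × 10⁶), cocultured for 6 days with mitomycin C-treated RPMI 1788 stimulator cells (0.045 × 10⁶) and compound in RPMI 1640 with 10% fetal calf serum. Pulsed after five days with 1 µCi methyl-³H thymidine, harvested 18 h later and counted. cpm converted to % inhibition versus compound-free MLR.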

The test system of experiment [2] is PBMC. As to the kind of experiment: Immunosuppressive activity against human PBMC assessed as inhibition of allogenic mixed lymphocyte reaction at 0.1 uM. Format: functional. The method in brief: as §1
Experiment [3] relates to PBMC. As to the kind of experiment: Immunosuppressive activity against human PBMC assessed as inhibition of allogenic mixed lymphocyte reaction at 0.5 uM. Format: functional. The method in brief: as §1
The subject of experiment [4] is PBMC. In words: Immunosuppressive activity against human PBMC assessed as inhibition of allogenic mixed lymphocyte reaction at 0.0004 uM. Format: functional. The method in brief:
as §1

For experiment [5], the system named is PBMC. In words: Immunosuppressive activity against human PBMC assessed as inhibition of allogenic mixed lymphocyte reaction at 0.0008 uM. The class given is functional. The method in brief:
as §1

The subject of experiment [6] is PBMC. As to the kind of experiment: Immunosuppressive activity against human PBMC assessed as inhibition of allogenic mixed lymphocyte reaction at 1.0 uM. The class given is functional. The procedure, abridged:
as §1

Experiment [7] relates to PBMC. In words: Immunosuppressive activity against human PBMC assessed as inhibition of allogenic mixed lymphocyte reaction upto 10 uM. Format: functional, cell-based. The method in brief:
as §1

The test system of experiment [8] is PBMC. As to the kind of experiment: Immunosuppressive activity against human PBMC assessed as inhibition of allogenic mixed lymphocyte reaction at 0.06 uM. Format: functional. The method in brief: as §1
Experiment [9] relates to PBMC. As to the kind of experiment: Immunosuppressive activity against human PBMC assessed as inhibition of allogenic mixed lymphocyte reaction at 0.08 uM. The class given is functional. The method in brief: as §1
The test system of experiment [10] is PBMC. As to the kind of experiment: Immunosuppressive activity against human PBMC assessed as inhibition of allogenic mixed lymphocyte reaction at 0.01 uM. The class given is functional. The procedure, abridged: as §1

In the case of `Nc1ncnc2c1ncn2[C@@H]1O[C@H](COS(=O)(=O)NC(=O)[C@@H](N)CO)[C@@H](O)[C@H]1O`, in experiment [1], the IC50 was found to be 4800 nM.
As for `Nc1ncnc2c1ncn2[C@@H]1O[C@H](COS(=O)(=O)NC(=O)[C@@H](N)Cc2c[nH]c3ccccc23)[C@@H](O)[C@H]1O`, in experiment [2], the inhibition at 0.1 µM stood at 2.3%. Further, in experiment [3], the inhibition at 0.5 µM came out at 27.6%. In experiment [1], the IC50 was 500 nM.
Regarding `CO[C@H]1C[C@@H]2CC[C@@H](C)[C@@](O)(O2)C(=O)C(=O)N2CCCC[C@H]2C(=O)O[C@H]([C@H](C)C[C@@H]2CC[C@@H](O)[C@H](OC)C2)CC(=O)[C@H](C)/C=C(\C)[C@@H](O)[C@@H](OC)C(=O)[C@H](C)C[C@H](C)/C=C/C=C/C=C/1C` [SIROLIMUS], in experiment [4], the inhibition at 0.0004 µM came to 13.1%. Besides, in experiment [5], the inhibition at 0.0008 µM was found to be 32.5%.
As to `CC(C)C[C@H](N)C(=O)NS(=O)(=O)OC[C@H]1O[C@@H](n2cnc3c(N)ncnc32)[C@H](O)[C@@H]1O` [LEUSA], the inhibition at 0.1 µM in experiment [2] stood at 16%. Further, the inhibition at 0.5 µM in [3] is 16.3%. Moreover, in [1], the IC50 amounted to 1100 nM.
For `Nc1ncnc2c1ncn2[C@@H]1CO[C@H](COS(=O)(=O)NC(=O)[C@@H](N)Cc2c[nH]cn2)[C@@H](O)[C@H]1O`, the IC50 in experiment [1] was 1200 nM.
With `NCCCC[C@H](N)C(=O)NS(=O)(=O)OC[C@H]1O[C@@H](n2cnc3c(N)ncnc32)[C@H](O)[C@@H]1O`, the IC50 in experiment [1] is 1000 nM. In addition, the inhibition at 1 µM in experiment [6] was 67%.
Turning to `CSCC[C@H](N)C(=O)NS(=O)(=O)OC[C@H]1OC[C@@H](n2cnc3c(N)ncnc32)[C@H](O)[C@@H]1O`, the IC50 in [1] came to 5200 nM.
Take `NCC(=O)NS(=O)(=O)OC[C@H]1O[C@@H](n2cnc3c(N)ncnc32)[C@H](O)[C@@H]1O`: in experiment [1], the IC50 was found to be 800 nM.
Regarding `N=C(N)NCCC[C@H](N)C(=O)NS(=O)(=O)OC[C@H]1O[C@@H](n2cnc3c(N)ncnc32)[C@H](O)[C@@H]1O`, the IC50 in [1] amounted to 1000 nM.
For the compound `Nc1ncnc2c1ncn2[C@@H]1O[C@H](COS(=O)(=O)NC(=O)[C@@H]2CCCN2)[C@@H](O)[C@H]1F`, the IC50 in [1] was found to be 300 nM.
Still for that read-out and setting: the same measure for `CSCC[C@H](N)C(=O)NS(=O)(=O)OC[C@H]1OC[C@@H](n2cnc3c(N)ncnc32)C[C@@H]1O`: 5500 nM.
Take `Nc1ncnc2c1ncn2[C@@H]1O[C@H](COS(=O)(=O)NC(=O)[C@@H]2CCCN2)[C@@H](O)[C@H]1O`: in experiment [2], the inhibition at 0.1 µM is -2.7%. In addition, the inhibition at 0.5 µM in [3] amounted to 18.6%. The IC50 in [1] was 700 nM.
Take `Nc1ncnc2c1ncn2[C@@H]1O[C@H](COS(=O)(=O)NC(=O)[C@@H](N)Cc2ccccc2)[C@@H](O)[C@H]1O` [PHESA]: the inhibition at 0.1 µM in experiment [2] was found to be 10.7%. Moreover, the inhibition at 0.5 µM in experiment [3] worked out at 53.4%. In experiment [1], the IC50 came to 1000 nM.
Consider `CSCC[C@H](N)C(=O)NS(=O)(=O)OC[C@H]1O[C@@H](n2cnc3c(N)ncnc32)[C@H](F)[C@@H]1O`, for which, in experiment [1], the IC50 amounted to 400 nM.
As for `CC[C@H](N)C(=O)NS(=O)(=O)OC[C@H]1O[C@@H](n2cnc3c(N)ncnc32)[C@H](O)[C@@H]1O`, the IC50 in [1] amounted to 5500 nM.
Turning to `C/C(=C\C(=O)OCCCCCCCCC(=O)O)C[C@@H]1OC[C@H](C[C@@H]2O[C@H]2[C@@H](C)[C@H](C)O)[C@@H](O)[C@H]1O`, the outcome in [7] was inactive.
Turning to `C[C@H](N)C(=O)NS(=O)(=O)OC[C@H]1OC[C@@H](n2cnc3c(N)ncnc32)[C@H](O)[C@@H]1O`, the inhibition at 0.5 µM in [3] is 68%. Further, in [1], the IC50 was 300 nM.
Take `CSCC[C@H](N)C(=O)NS(=O)(=O)OC[C@H]1O[C@@H](n2cnc3c(N)ncnc32)[C@H](O)[C@@H]1O`: the inhibition at 0.5 µM in experiment [3] came to 28.4%. The IC50 in [1] amounted to 500 nM.
With `C[C@H](N)C(=O)NS(=O)(=O)OC[C@H]1O[C@@H](n2cnc3c(N)ncnc32)[C@H](O)[C@@H]1O` [ALASA], the inhibition at 0.1 µM in experiment [2] stood at 6.5%. Besides, the inhibition at 0.5 µM in experiment [3] was determined as 4.9%. For the same compound, the IC50 in [1] is 1700 nM.
For `CC(C)C[C@H](N)C(=O)NS(=O)(=O)OC[C@H]1O[C@@H](n2cnc3c(N)ncnc32)[C@H](F)[C@@H]1O`, the IC50 in experiment [1] was found to be 450 nM.
With `NC(=O)C[C@H](N)C(=O)NS(=O)(=O)OC[C@H]1O[C@@H](n2cnc3c(N)ncnc32)[C@H](O)[C@@H]1O`, in experiment [1], the IC50 was 300 nM.
The same measure, in the same setting: the same measure for `C[C@H](N)C(=O)NS(=O)(=O)OC[C@H]1O[C@@H](n2cnc3c(N)ncnc32)[C@H](F)[C@@H]1O`: 400 nM; for `CCC[C@H](N)C(=O)NS(=O)(=O)OC[C@H]1O[C@@H](n2cnc3c(N)ncnc32)[C@H](O)[C@@H]1O`: 4700 nM; for `C=C(C)CC(N)C(=O)NS(=O)(=O)OC[C@H]1O[C@@H](n2cnc3c(N)ncnc32)[C@H](O)[C@@H]1O` (mixture of isomers): 550 nM.
Consider `Nc1ncnc2c1ncn2[C@@H]1CO[C@H](COS(=O)(=O)NC(=O)[C@@H]2CCCN2)[C@@H](O)C1`, for which the IC50 in experiment [1] is 2800 nM.
`CC[C@H](C)[C@H](N)C(=O)NS(=O)(=O)OC[C@H]1O[C@@H](n2cnc3c(N)ncnc32)[C@H](O)[C@@H]1O`: the IC50 in [1] worked out at 5600 nM.
On to `Nc1ncnc2c1ncn2[C@@H]1CO[C@H](COS(=O)(=O)NC(=O)[C@H](Cc2ccccc2)NCc2ccccc2)[C@@H](O)[C@H]1O`, for which, in [1], the IC50 is 80 nM.
`Nc1ncnc2c1ncn2[C@@H]1O[C@H](COS(=O)(=O)NC(=O)[C@@H](N)CC(=O)O)[C@@H](O)[C@H]1O`: the IC50 in experiment [1] was 2400 nM.
As for `Nc1ncnc2c1ncn2[C@@H]1O[C@H](COS(=O)(=O)NC(=O)[C@H](Cc2ccccc2)NCc2ccccc2)[C@@H](O)[C@H]1O`, the inhibition at 0.1 µM in experiment [2] worked out at 31.1%. In addition, the IC50 in experiment [1] is 200 nM.
Consider `N=C(N)NCCC[C@H](N)C(=O)NS(=O)(=O)OC[C@H]1OC[C@@H](n2cnc3c(N)ncnc32)C[C@@H]1O`, for which, in experiment [1], the IC50 is 600 nM.
Regarding `CC(C)C[C@H](N)C(=O)NS(=O)(=O)OC[C@H]1OC[C@@H](n2cnc3c(N)ncnc32)C[C@@H]1O`, in experiment [1], the IC50 came out at 6800 nM.
Take `Nc1ncnc2c1ncn2[C@@H]1O[C@H](COS(=O)(=O)NC(=O)[C@@H](N)Cc2ccc(O)cc2)[C@@H](O)[C@H]1O`: in [1], the IC50 is 5600 nM.
Turning to `Nc1ncnc2c1ncn2[C@@H]1O[C@H](COS(=O)(=O)NC(=O)[C@@H](N)CCC(=O)O)[C@@H](O)[C@H]1O`, the IC50 in experiment [1] was found to be 4900 nM.
With `Nc1ncnc2c1ncn2[C@@H]1O[C@H](COS(=O)(=O)NC(=O)[C@@H](N)Cc2cnc[nH]2)[C@@H](O)[C@H]1O`, the inhibition at 0.1 µM in experiment [2] amounted to 12.4%. The IC50 in experiment [1] worked out at 1000 nM.
Regarding `Nc1ncnc2c1ncn2[C@@H]1O[C@H](COS(=O)(=O)NC(=O)[C@@H](N)Cc2c[nH]cn2)[C@@H](O)[C@H]1F`, in [1], the IC50 stood at 450 nM.
On the same count and under the same terms, the same measure for `CC(C)C[C@H](N)C(=O)NS(=O)(=O)OC[C@H]1OC[C@@H](n2cnc3c(N)ncnc32)[C@H](O)[C@@H]1O`: 1000 nM.
On the same count and under the same terms, to `Nc1ncnc2c1ncn2[C@@H]1O[C@H](COS(=O)(=O)NC(=O)[C@@H]2CSCN2)[C@@H](O)[C@H]1O` belongs 550 nM.
On to `C/C=C/C[C@@H](C)[C@@H](O)[C@H]1C(=O)N[C@@H](CC)C(=O)N(C)CC(=O)N(C)[C@@H](CC(C)C)C(=O)N[C@@H](C(C)C)C(=O)N(C)[C@@H](CC(C)C)C(=O)N[C@@H](C)C(=O)N[C@H](C)C(=O)N(C)[C@@H](CC(C)C)C(=O)N(C)[C@@H](CC(C)C)C(=O)N(C)[C@@H](C(C)C)C(=O)N1C` [CYCLOSPORINE], for which the inhibition at 0.06 µM in [8] came out at 65.7%. The inhibition at 0.08 µM in experiment [9] was found to be 75.2%. For the same compound, in experiment [10], the inhibition at 0.01 µM came out at 32%.
As for `N=C(N)NCCC[C@H](N)C(=O)NS(=O)(=O)OC[C@H]1OC[C@@H](n2cnc3c(N)ncnc32)[C@H](O)[C@@H]1O`, in experiment [1], the IC50 is 600 nM.
The same measure, in the same setting: the same measure for `C[C@H](N)C(=O)NS(=O)(=O)OC[C@H]1OC[C@@H](n2cnc3c(N)ncnc32)C[C@@H]1O`: 5500 nM; for `C[C@@H](O)[C@H](N)C(=O)NS(=O)(=O)OC[C@H]1O[C@@H](n2cnc3c(N)ncnc32)[C@H](O)[C@@H]1O`: 5200 nM; for `CC(C)[C@H](N)C(=O)NS(=O)(=O)OC[C@H]1O[C@@H](n2cnc3c(N)ncnc32)[C@H](O)[C@@H]1O`: 5600 nM.
Same read-out and setting: to `Nc1ncnc2c1ncn2[C@@H]1CO[C@H](COS(=O)(=O)NC(=O)[C@@H](N)Cc2c[nH]cn2)[C@@H](O)C1` belongs 6700 nM.
`Nc1ncnc2c1ncn2[C@@H]1CO[C@H](COS(=O)(=O)NC(=O)[C@@H]2CCCN2)[C@@H](O)[C@H]1O`: the IC50 in experiment [1] was 750 nM.
Take `Nc1ncnc2c1ncn2[C@@H]1O[C@H](COS(=O)(=O)NC(=O)[C@@H](N)CS)[C@@H](O)[C@H]1O`: the IC50 in experiment [1] stood at 400 nM.
For `NC(=O)CC[C@H](N)C(=O)NS(=O)(=O)OC[C@H]1O[C@@H](n2cnc3c(N)ncnc32)[C@H](O)[C@@H]1O`, in experiment [1], the IC50 stood at 800 nM.
Still for that read-out and setting: the same measure for `Nc1ncnc2c1ncn2[C@@H]1O[C@H](COS(=O)(=O)NC(=O)[C@@H]2CCN2)[C@@H](O)[C@H]1O`: 600 nM.
